ChEMBL document CHEMBL3526116, “Toxicological evaluation of acyl glucuronides of nonsteroidal anti-inflammatory drugs using human embryonic kidney 293 cells stably expressing human UDP-glucuronosyltransferase and human hepatocytes” (Drug Metab Dispos, 2011)
Values belong to the compound of their own block, whether it stands above or below them.

What was measured:
HEK293 [1] = test: Cytotoxicity against HEK293 cells expressing UGT1A3 assessed as decrease in cell viability at 1 mM measured at 24 hrs by MTT assay; format: ADME, cell-based; settings: human, hek293, 24 h, 1000 µM
[2] = molecular target: T1, UDP-glucuronosyltransferase 1A3 (Homo sapiens, UniProt P35503); test: Activity of human UGT1A3 expressed in HEK293 cells assessed as enzyme-mediated compound formation in cell culture medium treated with ibuprofen at 1 mM measured at 6 to 24 hrs by LC-MS/MS analysis; format: ADME, cell-based; settings: hek293, 1000 µM
T1 sequence (P35503 whole entry): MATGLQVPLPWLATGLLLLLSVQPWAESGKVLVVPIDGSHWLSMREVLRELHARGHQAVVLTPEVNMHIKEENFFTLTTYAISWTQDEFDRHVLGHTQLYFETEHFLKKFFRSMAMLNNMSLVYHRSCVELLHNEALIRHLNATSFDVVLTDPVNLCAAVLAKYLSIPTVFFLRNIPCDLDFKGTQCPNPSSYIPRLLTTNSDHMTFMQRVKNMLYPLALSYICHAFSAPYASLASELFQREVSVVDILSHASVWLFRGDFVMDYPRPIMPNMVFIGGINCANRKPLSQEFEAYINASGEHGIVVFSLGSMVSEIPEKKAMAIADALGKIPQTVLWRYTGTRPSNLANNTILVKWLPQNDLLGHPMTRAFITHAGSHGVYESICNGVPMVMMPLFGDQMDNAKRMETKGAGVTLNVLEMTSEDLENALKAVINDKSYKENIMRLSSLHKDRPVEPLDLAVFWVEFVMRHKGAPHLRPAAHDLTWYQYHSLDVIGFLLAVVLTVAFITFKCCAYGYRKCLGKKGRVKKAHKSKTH
Outline: (§1)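 HEK293 stably expressing human UGT1A3 (G418-selected), 2 x 10^5 cells/well in 1 mL DMEM with 0.5% FBS, exposed immediately to drug for 6, 12 or 24 h; DMSO ≤0.1% final. Cells and medium separated by centrifugation, cell fraction resuspended in PBS; aliquots mixed 1:1 with methanol/acetic acid (100:1), spun, supernatant analysed by LC-MS/MS. Triplicate determinations, mean ± SD.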

[3] = molecular target: T1, UDP-glucuronosyltransferase 1A3; test: Activity of human UGT1A3 expressed in HEK293 cells assessed as enzyme-mediated compound formation per 2 x 10^5 cells treated with ibuprofen at 1 mM measured at 24 hrs by LC-MS/MS analysis; format: ADME, cell-based; settings: hek293, 24 h, 1000 µM; outline: as §1
[4] = molecular target: T1, UDP-glucuronosyltransferase 1A3; test: Activity of human UGT1A3 expressed in HEK293 cells assessed as enzyme-mediated compound formation in cell culture medium treated with ibuprofen at 1 mM by LC-MS/MS analysis; format: ADME, cell-based; settings: hek293, 1000 µM, TDE = time-dependent effect; outline: as §1
Hepatocyte [5] = test: Drug level in human hepatocytes assessed per 2 x 10^5 cells treated with ibuprofen at 1 mM measured at 6 hrs by LC-MS/MS analysis in presence of acyl glucuronidation inhibitor (-)-borneol; format: ADME, cell-based; settings: 1000 µM
Nucleic Acid = test: Ratio of drug level in human hepatocytes to HEK293 cells expressing UGT1A3 treated with ibuprofen at 1 mM; format: ADME, cell-based, Hepatocyte; settings: 1000 µM
Outline: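 Acyl glucuronide in cell fraction (pmol/2 x 10^5 cells) by LC-MS/MS after 6 h exposure in human hepatocytes without (-)-borneol, set against HEK/UGT1A3 cells (2 x 10^5 cells/well, DMEM with 0.5% FBS) exposed to the same drug level; cells pelleted at 3000 x g, resuspended in PBS, extracted with methanol/acetic acid.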

[6] = Drug level in cell culture medium treated with ibuprofen at 1 mM measured at 6 hrs by LC-MS/MS analysis in presence of acyl glucuronidation inhibitor (-)-borneol; format: physicochemical; settings: 1000 µM
Hepatocyte [7] = test: Drug level in human hepatocytes assessed per 2 x 10^5 cells treated with ibuprofen at 1 mM measured at 6 hrs by LC-MS/MS analysis in absence of acyl glucuronidation inhibitor (-)-borneol; format: ADME, cell-based; settings: 1000 µM
[8] = Drug level in cell culture medium treated with ibuprofen at 1 mM measured at 6 hrs by LC-MS/MS analysis in absence of acyl glucuronidation inhibitor (-)-borneol; format: physicochemical; settings: 1000 µM
HEK293 [9] = test: Genotoxicity in HEK293 cells expressing UGT1A3 assessed as DNA strand breaks at 0.1 mM after 24 hrs by comet assay; format: toxicity, cell-based; settings: human, hek293, 24 h, 100 µM
Outline: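 HEK293 cells stably expressing UGT1A3, seeded 24 h before treatment and exposed 24 h in 0.5% FBS DMEM (vehicle 0.1% DMSO). Alkaline comet assay: low-melting agarose embedding, lysis pH 10 for 1 h at 4°C, 30 min unwinding in NaOH/EDTA, electrophoresis 300 mA for 20 min, ethidium bromide stain. Tail extent moment scored on 150-180 cells over more than 3 experiments, median (IQR).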

HEK293 [10] = test: Cytotoxicity against HEK293 cells expressing UGT assessed as decrease in cell viability at 0.1 mM measured up to 72 hrs by MTT assay; format: ADME, cell-based; settings: human, hek293, 72 h, 100 µM
Outline: (§2)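 Mock and UGT1A3/UGT1A4 stable HEK293 cells given drug for up to 72 h; viability measured by WST-8-based MTT assay.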

HEK293 [11] = test: Cytotoxicity against HEK293 cells expressing UGT1A3 assessed as decrease in cell viability at 0.1 mM measured at 24 hrs by MTT assay; format: ADME, cell-based; settings: human, hek293, 24 h, 100 µM
HEK293 [12] = test: Cytotoxicity against HEK293 cells expressing UGT1A4 assessed as decrease in cell viability at 0.1 mM measured at 24 hrs […]; format: ADME, cell-based; settings: human, hek293, 24 h, 100 µM
HEK293 [13] = test: Cytotoxicity against HEK293 cells expressing UGT1A4 assessed as decrease in cell viability at 1 mM measured at 24 hrs by MTT assay; format: ADME, cell-based; settings: human, hek293, 24 h, 1000 µM
HEK293 [14] = test: Genotoxicity in HEK293 cells expressing UGT1A3 assessed as DNA strand breaks at 1 mM after 24 hrs by comet assay; format: toxicity, cell-based; settings: human, hek293, 24 h, 1000 µM
Outline: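 Alkaline comet assay: HEK/UGT1A3 cells seeded 24 h before, treated 24 h in DMEM with 0.5% FBS (vehicle 0.1% DMSO; MMS 0.1 mM positive control). Cells embedded in LMP agarose, lysed 1 h at 4°C at pH 10, unwound 30 min in NaOH/EDTA, electrophoresed 300 mA 20 min, ethidium-stained; tail moment scored on 150-180 comets over >3 experiments, median (IQR).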

HEK293 [15] = test: Cytotoxicity against HEK293 cells expressing UGT assessed as decrease in cell viability at 1 mM measured up to 72 hrs by MTT assay; format: ADME, cell-based; settings: human, hek293, 72 h, 1000 µM; outline: as §2

Compound: CCCN(CCC)S(=O)(=O)c1ccc(C(=O)O)cc1 [PROBENECID]
Activity (HEK293 [1]): Non-toxic

Drug metabolism [2]: 114.7 pmol/mL | Drug metabolism [3]: 7.2 pmol | Drug metabolism [4]: tde | Drug metabolism (Hepatocyte [5]): 3.5 pmol | Ratio (Nucleic Acid): 6 | Drug metabolism [6]: 126.5 pmol/mL | Drug metabolism (Hepatocyte [7]): 27.7 pmol | Drug metabolism [8]: 1156.7 pmol/mL
Compound: CC(C)Cc1ccc(C(C)C(=O)O[C@@H]2O[C@H](C(=O)O)[C@@H](O)[C@H](O)[C@H]2O)cc1 (stereo partly specified)

Compound: COS(C)(=O)=O [METHANESULFONIC ACID METHYL ESTER]
Activity (HEK293 [9]): Toxic

Compound: COc1ccc2c(c1)c(CC(=O)O)c(C)n2C(=O)c1ccc(Cl)cc1 [INDOMETHACIN]
Activity (HEK293 [1]): Non-toxic

Compound: O=C(O)c1cccnc1Nc1cccc(C(F)(F)F)c1 [NIFLUMIC ACID]
Activity (HEK293 [1]): Non-toxic

Compound: Cc1cc(CC(=O)O)n(C)c1C(=O)c1ccc(Cl)cc1 [ZOMEPIRAC]
Activity (HEK293 [10]): Non-toxic | Activity (HEK293 [11]): Non-toxic | Activity (HEK293 [12]): Non-toxic

Compound: COc1c(C)c2c(c(O)c1C/C=C(\C)CCC(=O)O)C(=O)OC2 [MYCOPHENOLIC ACID]
Activity (HEK293 [1]): Non-toxic

Compound: NS(=O)(=O)c1cc(C(=O)O)c(NCc2ccco2)cc1Cl [FUROSEMIDE]
Activity (HEK293 [1]): Non-toxic

Compound: CC(C)(Oc1ccc(Cl)cc1)C(=O)O [CLOFIBRIC ACID]
Activity (HEK293 [13]): Non-toxic | Activity (HEK293 [14]): Toxic | Activity (HEK293 [15]): Non-toxic | Activity (HEK293 [1]): Non-toxic
